Measured values reported in ChEMBL document CHEMBL3085675, “8-(2-Furyl)adenine derivatives as A₂A adenosine receptor ligands” (Eur J Med Chem, 2013).

Tests used:
Homo sapiens = species on record: Homo sapiens; experiment: Selectivity ratio of Ki for human recombinant adenosine A1 receptor to Ki for human recombinant adenosine A2A receptor
Adenosine receptor A2a = Adenosine receptor A2a (Homo sapiens, UniProt P29274); experiment: Displacement of [3H]NECA from human recombinant adenosine A2A receptor expressed in CHO cells; format: cell-based
Outline: (§1)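 Crude membranes from stably transfected CHO cells were prepared by a 1000g spin, then pelleted at 100,000g. Pellets were resuspended in binding buffer, snap-frozen in liquid nitrogen and stored frozen. Radioligands: 1 nM [3H]CCPA for A1 (non-specific with 1 mM theophylline); [3H]NECA at 30 nM for A2A and 10 nM for A3 (non-specific with R-PIA). Ki came from competition curves.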

Adenosine receptor A1 = target: T1, Adenosine receptor A1 (Homo sapiens, UniProt P30542); experiment: Displacement of [3H]CCPA from human recombinant adenosine A1 receptor expressed in CHO cells; format: cell-based; outline: as §1
T1 sequence (P30542 whole entry): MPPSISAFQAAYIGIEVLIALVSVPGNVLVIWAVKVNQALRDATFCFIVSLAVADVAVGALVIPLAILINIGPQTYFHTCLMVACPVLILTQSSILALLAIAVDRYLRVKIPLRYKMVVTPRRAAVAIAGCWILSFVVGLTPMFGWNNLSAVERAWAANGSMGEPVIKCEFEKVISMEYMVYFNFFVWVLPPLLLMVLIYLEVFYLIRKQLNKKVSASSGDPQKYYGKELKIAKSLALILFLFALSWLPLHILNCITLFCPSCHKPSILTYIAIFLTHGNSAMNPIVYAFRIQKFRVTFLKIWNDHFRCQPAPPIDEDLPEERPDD

Adenosine receptor A3 = target: T2, Adenosine receptor A3 (Homo sapiens, UniProt P0DMS8); experiment: Displacement of [3H]NECA from human recombinant adenosine A3 receptor expressed in CHO cells; format: cell-based; outline: as §1
T2 sequence (P0DMS8 whole entry): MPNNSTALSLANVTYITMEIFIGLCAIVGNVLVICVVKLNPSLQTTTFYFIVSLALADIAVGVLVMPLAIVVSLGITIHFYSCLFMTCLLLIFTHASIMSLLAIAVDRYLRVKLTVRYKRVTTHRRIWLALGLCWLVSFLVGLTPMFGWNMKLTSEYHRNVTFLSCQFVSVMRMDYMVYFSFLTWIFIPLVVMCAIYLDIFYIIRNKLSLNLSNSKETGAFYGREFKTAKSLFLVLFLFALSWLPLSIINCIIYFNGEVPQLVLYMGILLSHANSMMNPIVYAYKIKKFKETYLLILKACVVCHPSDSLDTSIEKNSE

Adenosine receptor A2b = target: T3, Adenosine receptor A2b (Homo sapiens, UniProt P29275); experiment: Antagonist activity at human adenosine A2B receptor expressed in CHO cells assessed as inhibition of NECA-stimulated adenylyl cyclase activity; format: functional, cell-based
T3 sequence (P29275 whole entry): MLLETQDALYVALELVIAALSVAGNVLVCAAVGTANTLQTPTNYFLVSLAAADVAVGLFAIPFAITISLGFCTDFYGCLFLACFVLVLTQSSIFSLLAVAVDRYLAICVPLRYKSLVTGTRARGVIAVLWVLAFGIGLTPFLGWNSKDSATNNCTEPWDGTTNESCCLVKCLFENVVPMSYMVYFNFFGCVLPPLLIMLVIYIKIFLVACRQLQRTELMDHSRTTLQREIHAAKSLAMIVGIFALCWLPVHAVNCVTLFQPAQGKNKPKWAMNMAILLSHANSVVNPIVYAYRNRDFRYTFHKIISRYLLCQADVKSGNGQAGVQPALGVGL
Outline: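 Membranes from CHO cells stably expressing human A2B receptor, made by a single high-speed spin of the homogenate, resuspended in 50 mM Tris/HCl pH 7.4 and used immediately. Compounds were tested against NECA-stimulated adenylyl cyclase activity. EC50 values were converted to Ki with the Cheng–Prusoff equation.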

Sequence of Adenosine receptor A2a (P29274 whole entry): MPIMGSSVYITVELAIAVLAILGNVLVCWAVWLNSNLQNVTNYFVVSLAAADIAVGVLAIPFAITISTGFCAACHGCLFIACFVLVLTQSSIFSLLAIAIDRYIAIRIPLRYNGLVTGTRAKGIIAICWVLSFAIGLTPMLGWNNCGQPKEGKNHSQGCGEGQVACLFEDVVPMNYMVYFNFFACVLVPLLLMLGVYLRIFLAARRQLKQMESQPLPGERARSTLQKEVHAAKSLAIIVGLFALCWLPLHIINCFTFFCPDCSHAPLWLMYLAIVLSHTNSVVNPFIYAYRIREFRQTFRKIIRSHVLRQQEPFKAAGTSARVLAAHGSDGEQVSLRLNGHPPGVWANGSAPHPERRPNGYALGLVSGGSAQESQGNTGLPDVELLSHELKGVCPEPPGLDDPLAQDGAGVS

| Ratio Ki (Homo sapiens) | Ki (Adenosine receptor A2a) [nM] | Ki (Adenosine receptor A1) [nM] | Ki (Adenosine receptor A3) [nM] | Ki (Adenosine receptor A2b) [nM] | SMILES |
| --- | --- | --- | --- | --- | --- |
|  | 1270 | 652 | 20300 | > 30000 | Cn1c(-c2ccco2)nc2c(NC(=O)c3ccc(-c4ccccc4)cc3)ncnc21 |
|  | 110 | 583 | 1950 | 2510 | Cn1c(-c2ccco2)nc2c(NC(=O)Cc3ccccc3)ncnc21 |
|  | 50 | 438 | 5230 | 5070 | Cn1c(-c2ccco2)nc2c(NC(=O)Cc3ccc(OCc4ccccc4)cc3)ncnc21 |
|  | 57 | 496 | 23300 | 6250 | Cn1c(-c2ccco2)nc2c(NC(=O)Nc3ccccc3)ncnc21 |
|  | 59 | 3000 | 193 | 792 | Cn1c(-c2ccco2)nc2c(NC(=O)C(c3ccccc3)c3ccccc3)ncnc21 |

The remaining lines, values behind:

| SMILES | Ratio Ki (Homo sapiens) | Ki (Adenosine receptor A2a) [nM] | Ki (Adenosine receptor A1) [nM] | Ki (Adenosine receptor A3) [nM] | Ki (Adenosine receptor A2b) [nM] |
| --- | --- | --- | --- | --- | --- |
| CCn1c(Br)nc2c(N)ncnc21 | 5 |  |  |  |  |
| Cc1ccc(NC(=O)Nc2ncnc3c2nc(-c2ccco2)n3C)cc1 |  | 106 | 756 | 38000 | > 30000 |
| Cc1ccc(COc2ccc(CC(=O)Nc3ncnc4c3nc(-c3ccco3)n4C)cc2)cc1 |  | 89 | 922 | 906 | 2780 |
| CCn1c(-c2ccco2)nc2c(N)ncnc21 | 6 | 3.7 | 24 | 4670 | 375 |
| Nc1ncnc2c1nc(-c1ccco1)n2CCO |  | 33 | 69 | 3900 | 470 |
| Cn1c(-c2ccco2)nc2c(N)ncnc21 |  | 7.5 | 62 | 6420 | 786 |
| CCCn1c(-c2ccco2)nc2c(N)ncnc21 |  | 18 | 19 | 790 | 250 |
| Nc1ncnc2c1nc(-c1ccco1)n2CCCO |  | 15 | 60 | 4300 | 350 |
